# Source: PubChem (The Scripps Research Institute Molecular Screening Center)
# A selection: hits, their analogues and other compounds. The true share with any hit is near 1.6%.
# procasp3 activ: activators of human procaspase-3. P42574. recombinant procaspase-3 D3A, Ac-DEVD-pNA absorbance 405 nm. activation, % at 8.5 µM. 330,000 tested, 0.11% active. AID 463141;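 active = activation above the mean of all tested compounds plus 3 SD, cut at about 21% in these data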
#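 Test system: Procaspase-3 D3A mutant; medium: Zinc-free HEPES/NaCl buffer with 0.01% Triton X-100 at pH 7.4; reagent: DEVD-pNA substrate; doses: one concentration, 8.5 µM nominal, 0.8% DMSO; times: 1 h preincubation plus 2 h reaction at 25 °C; signal: Epi-absorbance at 405 nm of released p-nitroaniline, 0 and 120 min; replicates: singlicate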
# PLC-beta3 inh: PLC-beta3 (human) inhibition, primary screen. 370,000 tested, 0.18% active. inhibition, % at 12.2 µM. Purified PLC-beta3, fluorogenic substrate, fluorescence. Q01970; in the data active = inhibition above about 11%
# sPLA2-III inh: Blocks human group III sPLA2 activity; 370,000 tested, 0.56% active; QFRET BODIPY PC-A2 liposome hydrolysis, fluorescence; inhibition, % at 12.2 µM;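 active = inhibition above mean plus 3 SD of compounds lying within the high and low control bounds, cut at about 19% in these data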
# Target sequence (Q9NZ20 whole entry, looked up): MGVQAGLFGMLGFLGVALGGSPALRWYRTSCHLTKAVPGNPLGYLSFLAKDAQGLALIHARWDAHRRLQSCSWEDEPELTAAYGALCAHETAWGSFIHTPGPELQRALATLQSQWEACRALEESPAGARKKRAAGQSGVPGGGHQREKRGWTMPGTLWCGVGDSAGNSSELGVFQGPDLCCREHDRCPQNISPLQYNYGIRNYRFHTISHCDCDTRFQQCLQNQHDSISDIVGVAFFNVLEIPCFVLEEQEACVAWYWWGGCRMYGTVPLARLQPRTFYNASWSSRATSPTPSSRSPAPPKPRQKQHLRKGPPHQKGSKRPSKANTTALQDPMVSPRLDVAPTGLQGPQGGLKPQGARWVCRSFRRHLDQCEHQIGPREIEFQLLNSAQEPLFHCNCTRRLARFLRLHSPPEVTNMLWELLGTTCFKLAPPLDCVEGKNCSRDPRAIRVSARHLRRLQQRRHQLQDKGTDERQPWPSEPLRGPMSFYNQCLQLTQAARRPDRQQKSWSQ
# PLC-gamma1 inh: inhibitors of human phospholipase C gamma1; AID 720700; inhibition, % at 12.2 µM; purified PLC-gamma1, fluorogenic substrate, fluorescence; P19174; 370,000 tested, 0.84% active; in the data active = inhibition above about 9.5%
# procasp7 counter: counter-screen for procaspase-3 activators: activators of human procaspase-7. P55210. recombinant procaspase-7, Ac-DEVD-pNA absorbance 405 nm; D23A/D198A/D206A triple mutant, cannot self-cleave; scale: DMSO 0, 5 µM enzyme 100. activation, % at 8.5 µM. 330,000 tested, 0.093% active;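 active = percent activation above the screen-wide mean plus 3 SD, cut at about 25% in these data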
#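 Detection: p-Nitroaniline absorbance at 405 nm, read at 0 and 120 min; system: Uncleavable procaspase-7 mutant enzyme; evaluation: % activation from two-timepoint absorbance difference, scaled to controls; times: 1 h enzyme–compound preincubation and 2 h substrate reaction, both 25 °C; buffer or medium: Zinc-free HEPES pH 7.4 with 300 mM NaCl, 0.01% Triton X-100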
# Hits are given with their value; 0 = inactive; - = no result shown.
SMILES,procasp3 activ,PLC-beta3 inh,sPLA2-III inh,PLC-gamma1 inh,procasp7 counter
Cc1ccc(Cn2cc(COC(=O)NCCc3c[nH]c4ccccc34)nn2)cc1,-,0,0,0,-
NS(=O)(=O)c1ccc(N=Nc2ccc(O)c3ncccc23)cc1,0,0,46,0,0
Nc1ccc(N=Nc2ccccc2)c(N)n1,0,0,23.0,0,0
CC1(C)Cc2c(c(N3CCOCC3)nc3sc(C(=O)Nc4ccc(Cl)cc4)c(N)c23)CO1,0,0,0,0,0
COc1ccc(C(=S)N2CCN(c3cccc(Cl)c3)CC2)cc1,0,0,20.1,0,0
COC(=O)CCCn1cc(CN2CC(N3CCN(C4CCN(C)CC4)CC3)CS2(=O)=O)nn1 (stereo unspecified),-,0,0,0,-
CC(=O)C1CCC2C3CC=C4CC(SC(=N)N)CCC4(C)C3CCC12C (stereo unspecified),-,0,37,0,-
Cc1cc(C)nc(SCCN2CCCCC2)n1,0,0,0,13,0
COC1=CC(=O)c2nc(Cl)ccc2C1=O,-,0,0,10,-
CCOC(=O)C1=C(C)NC(C)=C(C(=O)OCC)C1c1ccccc1/C=C/C(=O)OC(C)(C)C,0,-,-,-,30
Cc1cccc(NC(=O)NN(C(=O)c2ccccc2Cl)C(C)(C)C)c1,-,0,0,0,-
COc1cc(C(=O)N/N=C/c2ccc(OC(=O)c3cccc(C)c3)cc2)ccc1O,-,0,0,16,-
COc1ccccc1/C=C(/C(=O)OCC(=O)Nc1ccccc1C)c1ccccc1,0,0,0,0,0
CCCCNc1ccc2c(c1)OC[C@@H](CC(C)C)NS2(=O)=O,-,0,0,0,-
CC(=O)Nc1nc2ccccc2n1CCN(C)C,0,12.6,0,0,0
COc1ccc2nc(NC(=O)CN3C(=O)NC4(CCCCC4)C3=O)sc2c1,0,0,0,0,0
O=C1NC[C@H](Cc2ccc(O)cc2)N(C[C@@H]2CCCN2C[C@H](Cc2ccccc2)N2C[C@H](Cc3ccccc3)N(CCc3ccccc3)C(=O)C2=O)C1=O,-,0,0,0,-
Cc1cccc(C(=O)N2CCC(=O)N(C(COCc3ccccc3)Cc3ccccc3)CC2)c1 (stereo unspecified),0,0,0,15,0
CCOC(=O)N/N=C/c1ccc(C)o1,0,0,0,0,0
CN(C)c1nc(N(C)C)nc(N(C)C)n1,0,0,0,9.6,0
O=C(c1ccccc1)c1ccccc1,-,11,0,0,-
CN(C(=O)COc1ccc([N+](=O)[O-])cc1)C1CCS(=O)(=O)C1 (stereo unspecified),0,0,0,0,0
O=C(NCc1cccc(C(F)(F)F)c1)c1cc(Cl)cc(Cl)c1,0,0,0,0,36
Cc1ncc(C(=O)O)c(C(=O)O)c1N,0,0,0,0,0
C#CC1(NC(=S)Nc2cccc(OC)c2)CCCCC1,-,0,0,10.9,-
SMILES,procasp3 activ,PLC-beta3 inh,sPLA2-III inh,PLC-gamma1 inh,procasp7 counter
COC(=O)c1ccc(NCc2c(O)ccc(O)c2Br)cc1Cl,-,0,34,9.8,-
CCOc1ccc(NS(=O)(=O)c2ccc(OCC(=O)NCc3ccncc3)cc2)cc1,0,0,0,0,0
COc1ccc(NC(=O)/C(Cl)=C(/Cl)S(=O)(=O)Cc2ccccc2)cn1,-,0,0,10.3,-
CC(=O)N(Cc1ccccc1)c1ccc(C(=O)O)cc1,0,0,0,9.7,0
O=C(COc1ccccc1Br)N1CCN(C(=O)c2cccs2)CC1,0,0,0,14,0
Cc1ccc(S(=O)(=O)NNC(=O)c2ccncc2)cc1[N+](=O)[O-],0,0,0,0,0
CC(=O)Oc1ccc(/C=C2/C(=O)N(c3ccccc3)N=C2C)cc1,0,0,0,31,0
CSCCC(NC(=O)c1ccccc1Cl)C(=O)NCC(c1cccs1)N(C)C (stereo unspecified),-,0,0,0,-
O=C(Nc1nc2ccccc2[nH]1)c1ccc(F)cc1,0,0,0,0,0
Cc1ccc(S(=O)(=O)/N=C2\SC(CC(=O)Nc3ccc(F)cc3)C(=O)N2c2ccccc2)cc1 (stereo unspecified),0,11,0,0,0
Fc1ccccc1/C=N/Nc1ncnc2nc[nH]c12,0,0,0,9.8,0
COc1ccc(/C=C2/C(=O)N(c3ccccc3)N=C2C)cc1OC,-,0,0,19,-
O=C1C=CC(=O)N1c1cccc2cccnc12,-,0,0,0,-
CSc1ccc(CN2CCC(N3CCC(C(=O)NC4CC4)CC3)CC2)cc1,-,0,0,0,-
O=C(c1cccc2ccccc12)N1CCC(N2CCN(c3ccccc3)CC2)CC1,0,0,0,15,0
CCCCNc1c(-c2cccc(-c3ccc(OC)cc3)c2)nc2ccc(C)cn12,0,0,0,0,0
COC(=O)CCn1nc(-c2ccc(C)cc2)c2ccccc2c1=O,0,0,0,0,0
Cc1cn([C@H]2C[C@H](O)[C@@H](CNCC3=Cc4cc(O)ccc4OC3)O2)c(=O)[nH]c1=O,-,0,0,0,-
O=C(Nc1nc2ccccc2[nH]1)c1cccc(S(=O)(=O)N2CCOCC2)c1,0,0,0,0,0
CCN(c1ccccc1)S(=O)(=O)c1ccc(C(=O)N2CCN(c3ccccc3F)CC2)cc1,-,0,0,0,-
COc1ccc(CCC(=O)NCc2ccccc2OC)cc1,0,0,0,0,0
COc1ccc2nc(NC(=S)N(C)C)sc2c1,0,0,0,15.5,0
NC(=O)CC[C@@H]1NC(=O)[C@H](CO)NC(=O)c2cc([N+](=O)[O-])cc(I)c2OCC[C@@H](C(N)=O)NC1=O,0,0,0,14.3,0
O=c1[nH]nc(SCCS(=O)(=O)c2ccc(F)cc2)n1-c1ccccc1,0,0,0,0,0
O=C(O)Cc1sc(N/N=C\c2ccccc2)nc1-c1ccccc1,0,0,23.1,0,0
SMILES,procasp3 activ,PLC-beta3 inh,sPLA2-III inh,PLC-gamma1 inh,procasp7 counter
Cc1[nH]c2ccccc2c1C(=O)C(=O)N1CCN(c2cccc(Cl)c2)CC1,0,0,0,13,0
COC(=O)[C@@]1(Sc2ccc(OC)cc2)CC(=O)N[C@@H]1c1ccccc1,-,0,0,0,-
N=C(N)c1ccc(OCCCCCOc2ccc(C(=N)N)cc2)cc1,0,0,0,0,0
Cc1c(O)nc(SCC(=O)Nc2nccs2)n(-c2ccccc2F)c1=O,-,0,0,0,-
O=C(Nc1nnc(Cc2ccccc2)s1)Nc1ccccc1F,0,0,0,12.0,0
O=C(COC(=O)/C=C/c1ccccc1[N+](=O)[O-])Nc1ccc(OCc2ccccc2)cc1,0,0,0,0,0
O=C(Nc1cccc(Cl)c1)C1C2CCC3C(CCC21)C3(Cl)Cl (stereo unspecified),0,0,0,0,0
Cc1csc(SCC(=O)c2cc(C)n(Cc3cccs3)c2C)n1,0,0,0,0,0
CC(C)NC(=O)CSc1ccccc1C(=O)N1CCN(S(=O)(=O)Cc2ccccc2)CC1,-,0,0,10.6,-
